Compound activity deposited in PubChem by several laboratories.
m5-HT2A agonist: mouse HTR2A agonism via beta-arrestin recruitment; hit rate 0.66% among 360,000; AID 624169; CHO-K1 mHTR2A beta-arrestin complementation, luminescence; percent of 30 µM serotonin response; activation, % at 7.6 µM;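 active means activation above a run cutoff, the mean activation of all tested compounds plus 3 SD, cut at about 14% in these data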
Calb FLC: C. albicans growth modulation with fluconazole; C. albicans CaCi-2 + fluconazole, Alamar Blue growth, 48 h; growth inhibition, % (test concentration not listed); AID 1979; hit rate 0.57% among 300,000;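 active means growth inhibition above about 58% in most replicates, limit read from the data, passing the limit was not always enough; inconclusive means exactly half the replicates above a set limit; inactive means most replicates below a set limit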;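 further: all wells also contain fluconazole at 8 µg/ml as a sub-toxic cotreatment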
SR-BI DiI-HDL act: activators of SR-BI mediated HDL lipid uptake. activation, % at 12.5 µM. CHO ldlA[mSR-BI] cells, DiI-HDL uptake fluorescence, 3 h; 100 = double the neutral-control signal. hit rate 0.096% among 320,000;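 active means mean replicate activation of at least 60% and every replicate at or above 60%; inconclusive means mean or all-replicate condition met, but not both; inactive means mean below 60% and not all replicates reaching 60%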
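Assay system: CHO ldlA[mSR-BI] cells, LDL receptor-null, SR-BI overexpressing; medium: Ham's F12 with 0.5% BSA, HEPES 25 mM, pH 7.4; also added: DiI-HDL 10 µg/mL; timing: 3 h uptake period with compound, 37 °C; signal: DiI fluorescence, bottom read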
Ins promoter up: MIN6 insulin promoter up-regulation; z-score at 5 µM; hit rate 0.3% among 190,000; MIN6 insulin promoter-GFP reporter, high-content imaging; active compounds read high;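 active means z-score above 3 at 5 µM with at least 500 cells counted in the well; inconclusive means wells under 500 cells, flagged as cytotoxic or low count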
SR-BI DiI inh: inhibitors of mouse SR-BI mediated HDL lipid uptake | Q61009 | hit rate 0.96% among 320,000 | inhibition, % at 12.5 µM | ldlA[mSR-BI] CHO cells, DiI-HDL uptake fluorescence, 3 h;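 active means mean replicate inhibition of at least 70% and a set share of replicates each scoring 70 or more; inconclusive means meets just one of the two criteria; inactive means fails both criteria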
Target sequence (Q61009 whole entry, looked up): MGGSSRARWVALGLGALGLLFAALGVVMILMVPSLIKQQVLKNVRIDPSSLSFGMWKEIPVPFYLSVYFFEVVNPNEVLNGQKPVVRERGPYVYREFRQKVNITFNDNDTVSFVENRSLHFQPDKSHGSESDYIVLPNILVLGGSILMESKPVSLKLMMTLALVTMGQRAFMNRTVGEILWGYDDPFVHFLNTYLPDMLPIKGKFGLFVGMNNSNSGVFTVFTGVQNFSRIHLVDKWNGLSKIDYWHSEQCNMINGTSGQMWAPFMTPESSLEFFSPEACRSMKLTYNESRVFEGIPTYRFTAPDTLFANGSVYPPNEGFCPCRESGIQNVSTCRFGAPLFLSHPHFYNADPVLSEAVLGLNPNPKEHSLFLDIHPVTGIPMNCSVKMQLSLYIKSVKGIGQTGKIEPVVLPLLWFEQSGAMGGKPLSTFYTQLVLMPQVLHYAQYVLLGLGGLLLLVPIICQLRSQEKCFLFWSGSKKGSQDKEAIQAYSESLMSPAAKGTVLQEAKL
beta cell repl: MIN6 beta-cell proliferation induction; proliferation, % at 10 µM; MIN6 cells proliferation, ATPlite luminescence, 48 h; cells starved in 0.2% serum; 100% = growth in 10% serum; hit rate 0.29% among 330,000;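 active means compounds whose signal lies at least 3.5 SD above the mean of all wells on their plate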
Numbers stand for hits; n = inactive; u = inconclusive; x = no result shown. Most compounds without a hit are left out; they make up all but 2.4% or so of the library.

SMILES	m5-HT2A agonist	Calb FLC	SR-BI DiI-HDL act	Ins promoter up	SR-BI DiI inh	beta cell repl
COc1ccccc1Nc1ccc(NC(=O)c2cccc([N+](=O)[O-])c2C)cc1	n	n	n	x	83.5	n
CCOC(=O)[C@@H]1[C@H]2COc3cc(OC)ccc3[C@@H]2N2C(=O)N(c3ccccc3)C(=O)[C@]12C	n	x	n	x	n	n
COCCn1c(SCC(=O)Nc2ccc(NC(=O)c3ccco3)c(OC)c2)nc2ccccc2c1=O	n	n	n	n	74	n
CCOC(=O)N/N=C/c1cn(CCCOc2ccccc2)c2ccccc12	n	n	n	n	n	n
c1csc(CNc2ncnc3sccc23)c1	n	85	n	x	n	n
CC(C)CNC(=O)c1c2c(nc3ccccc13)-c1ccccc1CC2	n	n	n	x	n	n
O=C(CCS(=O)(=O)c1ccccc1)NC1CCCCC1	n	n	n	x	n	n
CCCCOc1ccc(C2OC34CCCCC3C(C#N)(C#N)C2(C#N)C(=N)O4)cc1 (stereo not given)	n	n	n	n	n	9.8
CC(C)(C)c1ccc(SCC(N)=O)cc1	n	80.8	n	n	n	n
CSCCC(NC(=O)c1ccc(Cl)cc1Cl)C(=O)N1CCN(C(=O)c2ccccc2)CC1 (stereo not given)	n	x	n	x	77.8	x
C#CCOCCOCCOCCNc1nc(N2CCN(C(=O)CCCCCCCCCCNC(=O)[C@H](CCCCN)n3cc(CCCC(=O)O)nn3)CC2)nc(N2CCN(C(=O)CCCCCCCCCCNC(=O)[C@H](CCCN=C(N)N)n3cc(C[C@@H](C)CC)nn3)CC2)n1	n	n	n	x	80	n
COc1ccc(NC(=O)Nc2ccc(OC)c(OC)c2)c([N+](=O)[O-])c1	n	n	n	n	n	n
Cc1cc(F)cc(-c2cc(C(=O)NCc3ccccn3)[nH]n2)c1	n	x	x	x	x	x
Cc1ccc(SCc2cc(-c3ccc(Cl)cc3)no2)cc1	n	n	n	3.1	n	n
COc1c(Br)cc([N+](=O)[O-])c(OC)c1C(=O)NC(=O)Nc1c(Cl)cccc1Cl	n	84.4	n	n	n	n
Cc1ccc(NC(=O)CN(C)S(=O)(=O)c2cccc3cccnc23)cc1	n	n	n	n	n	n
Cc1cc(-c2ccccc2)nc(N/N=C/c2ccc([N+](=O)[O-])cc2)n1	n	n	n	n	73	n
CCn1cc(C(=O)OCC(=O)Nc2cccc(Cl)c2Cl)c(=O)c2ccc(C)nc21	n	105.7	n	n	n	n
CCn1c(=O)[nH]c2cc(C(=O)Nc3cc(C)cc(C)c3)ccc2c1=O	n	n	n	n	72.4	n
CCCCCCCn1c2c(c(=N)c3ccccc31)CCC2	n	81	n	u	n	n
CC1(C(=O)N2CCC(CO)(Cc3cccc(C(F)(F)F)c3)CC2)CC1	n	n	n	x	85	n
COc1cccc(OC)c1C(=O)Nc1cc(C)nn1-c1nc2ccccc2[nH]1	n	n	n	n	n	n
CC1(C)CC(=O)c2c(O)cc(OCC(=O)N3CCN(c4ccc(F)cc4)CC3)cc2O1	n	n	n	x	79.7	n
CC(=O)Nc1cccc(NC(=O)c2csc(C)c2)c1	n	n	n	x	n	n
O=C(CCS(=O)(=O)c1cccc2nsnc12)N1CCN(C(=O)c2ccco2)CC1	n	56.6	n	n	n	n
SMILES	m5-HT2A agonist	Calb FLC	SR-BI DiI-HDL act	Ins promoter up	SR-BI DiI inh	beta cell repl
Nc1ccc(N2CCN(c3cccc(Cl)c3)CC2)cc1	n	101	n	n	n	n
COc1ccc(NC(=O)CCCN2C(=O)C(c3ccccc3)Oc3cccnc32)c(OC)c1 (stereo not given)	n	n	n	x	n	n
Cc1cc(F)ccc1S(=O)(=O)N1CCCOC1CNC(=O)C(=O)NCc1ccncc1 (stereo not given)	n	n	n	x	n	n
O=C(Nc1ccc(F)cc1)C(c1ccccc1OC(F)(F)F)N1CCN(c2cccc(C(F)(F)F)n2)CC1 (stereo not given)	n	x	x	x	x	x
CCc1cccc2c(C(=O)COC(=O)/C=C/c3ccc(O)c(OC)c3)c[nH]c12	n	n	n	n	75.5	n
COc1cc(C(C)=O)ccc1OC(=O)N1CCOCC1	n	x	x	x	x	x
COc1ccc(-c2cn(CCO)c(-c3ccncc3)n2)cc1	n	x	n	x	n	n
O=C1OC(=O)C2C3CCC(O3)C12 (stereo not given)	x	x	x	x	x	n
CC(CNC(=O)CN1C(=O)COc2ccc(S(=O)(=O)N3CCCCC3)cc21)c1ccccc1 (stereo not given)	n	n	n	x	n	n
CCN(CC)S(=O)(=O)c1cc(C(=O)NC2=NCCS2)ccc1Cl	n	n	n	n	74	n
CCCC(=O)Nc1ccc(Cl)c(NC(=O)c2cccnc2)c1	n	n	n	n	n	n
O=C(CSc1nnc2ccc(-c3ccccn3)nn12)Nc1ccccc1F	n	n	n	x	n	n
COc1ccc(C)cc1NC(=O)c1ccc(OCc2c(C)noc2C)cc1	n	x	n	x	71	n
O=[N+]([O-])c1cccc(-c2nc(-c3cccs3)c(-c3cccs3)[nH]2)c1	n	n	n	n	90.9	n
COc1nc(C)nc(NC(=O)NS(=O)(=O)c2ccc(C)cc2)n1	n	n	n	n	n	n
OC[C@@H]1CN(Cc2ccco2)C[C@H](n2cnc3c(Nc4ccccc4)ncnc32)O1	n	x	x	x	x	x
Cn1c(=O)n(C)c2cc(NC(=O)COc3ccc(F)cc3F)ccc21	n	n	n	x	n	n
COC(=O)[C@]12CCCCC=C1N(CCc1ccc(OC)c(OC)c1)C(=O)[C@H](CC(=O)NCC1CCCCC1)C2	n	x	x	x	x	x
O=C(Nc1cccc(F)c1)c1ccc2ncsc2c1	n	111.0	n	x	n	n
CCc1ccc(C(C)(O)C(CN2CCOCC2)c2ccccc2)cc1 (stereo not given)	n	n	n	x	n	n
CN(Cc1ccccc1)S(=O)(=O)c1ccc(C(=O)Nc2nnc(C3CC3)o2)cc1	n	85	x	n	x	n
CCCS(=O)(=O)NC(=O)C1(C)CCN(C(=O)c2nc(C)oc2C)C1 (stereo not given)	n	x	x	x	x	x
COc1ccc(CN2C(=O)c3ccccc3C2c2nnnn2-c2c(C)cccc2C)cc1OC (stereo not given)	n	x	x	x	x	x
CCOC(=O)c1c(NC(=O)C2=C(C)NC(=S)NC2c2ccc(F)cc2F)sc(C)c1C (stereo not given)	n	n	n	n	n	n
CCOC(=O)c1nnn(-c2nonc2N)c1-c1ccc(OCC)cc1	n	n	n	3.82	n	n
O=C1C2CC3N1CCC31c3ccccc3-n3c1c2ccc3=O (stereo not given)	n	x	n	x	n	x
